# Assay outcomes from PubChem.
# This is a sample that favours compounds with a hit; in the whole collection about 2.9% have one here.
# Dynein transport = inhibitors of GR-EGFP nuclear translocation, primary screen, dynein cargo transport inhibitor project, imaging, high-content, 3617.4 mouse cells. z-score, hits read low. actives 0.47% (n = 220,000). AID 1381, 2008. test concentration mostly 20 µM; stimulated with dexamethasone, 1 µM; stronger effect = lower value;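 active means plate z-score of nuclear minus cytoplasmic receptor signal below a set negative limit, without overly bright fluorescence or cell loss, cut at about -3.5 in these data, passing the limit was not always enough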;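 further: z-score of nuclear minus cytoplasmic ring GR-EGFP intensity difference per well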
#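 Buffer or medium: tet-free medium with charcoal-stripped serum / Also added: dexamethasone agonist, 1.0 µM final, for 30 min / Timing: induction 48 h, compound 1 h, agonist 30 min / Measured by: high-content fluorescence imaging after fixation / Read-out: nuclear-to-cytoplasmic GR-EGFP distribution per well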
# ATG4B inhibitor = ATG4B protease inhibitors, primary screen, biochemical, fluorescence, uHTS; Cysteine protease ATG4B (Homo sapiens), Q9Y4P1; actives 0.51% (n = 340,000); inhibition, % at 8.33 µM; AID 504462, 2011; ATG4B cleavage of LC3-PLA2, NBD-HPC fluorescence, 1 h; in the data active means inhibition above about 40%
# MEKK2wt PB1 HTS = modulators of MEK5 binding to wildtype MEKK2, primary screen, biochemical, multiplex bead flow cytometry, Alexa488-MEK5 | Mitogen-activated protein kinase kinase kinase 2 (Homo sapiens), Q9Y2U5 | Alexa488-MEK5 binding to MEKK2 WT; actives lie on both sides | binding response (% of control), % at 10 µM | actives 1.1% (n = 290,000) | AID 1531, 2009; in the data active means binding response below about 67% or above about 130%
# B2AR ag = beta2AR agonists driving receptor internalization, primary screen, cell-based, FAP fluorogen, flow cytometry. Beta-2 adrenergic receptor (Homo sapiens), P07550. Am2.2-beta2AR cells. response, % (test concentration not listed). actives 0.43% (n = 340,000);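 active means response above a set limit, near 3 SD of response in nonfluorescent compounds, cut at about 42% in these data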
# MEKK2mut PB1 HTS = MEK5 binding signal on mutant MEKK2 PB1, primary screen, biochemical, multiplex bead flow cytometry, Alexa488-MEK5. Alexa488-MEK5 binding to MEKK2 mutant. percent response, % at 10 µM. actives 0.35% (n = 290,000); in the data active means percent response above about 24%, passing the limit was not always enough
# MEKK3 PB1 HTS = modulators of MEKK3-MEK5 PB1 binding, primary screen, biochemical, wildtype MEKK3, multiplex bead flow cytometry, Alexa488-MEK5; bead-based flow cytometry, Alexa488-MEK5 binding to MEKK3; actives lie on both sides; 0 = blocked by unlabeled MEK5, 100 = vehicle; Mitogen-activated protein kinase kinase kinase 3 (Homo sapiens), Q99759; actives 1.4% (n = 290,000); binding response (% of control), % at 10 µM;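 active means binding response more than 3 SD above or below the average of its plate-row segment, actives on both sides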;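 further: Alexa488 bead fluorescence after subtracting the streptavidin-only scavenger bead signal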
# Target sequence (Q99759 whole entry, looked up): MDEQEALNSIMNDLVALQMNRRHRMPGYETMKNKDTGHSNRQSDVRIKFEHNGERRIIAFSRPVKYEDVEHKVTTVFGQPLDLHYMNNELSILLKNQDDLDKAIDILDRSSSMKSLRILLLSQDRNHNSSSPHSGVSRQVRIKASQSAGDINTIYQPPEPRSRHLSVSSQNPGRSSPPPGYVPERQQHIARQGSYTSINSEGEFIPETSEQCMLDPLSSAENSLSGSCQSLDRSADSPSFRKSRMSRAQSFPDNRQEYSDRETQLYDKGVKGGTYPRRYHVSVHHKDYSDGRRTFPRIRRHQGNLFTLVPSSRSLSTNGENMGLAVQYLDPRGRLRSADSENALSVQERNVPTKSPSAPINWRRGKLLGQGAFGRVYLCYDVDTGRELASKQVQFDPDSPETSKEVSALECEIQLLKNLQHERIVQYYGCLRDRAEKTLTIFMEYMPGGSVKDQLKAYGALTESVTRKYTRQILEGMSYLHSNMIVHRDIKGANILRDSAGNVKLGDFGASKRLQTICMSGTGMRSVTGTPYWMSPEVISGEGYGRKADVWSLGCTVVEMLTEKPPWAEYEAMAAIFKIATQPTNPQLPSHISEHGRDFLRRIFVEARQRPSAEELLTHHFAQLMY
# MEKK2wt confirm = modulators of MEK5 binding to wildtype MEKK2, confirmation, biochemical, single concentration, multiplex bead flow cytometry; Alexa488-MEK5 binding to MEKK2 WT; actives lie on both sides; shares compounds with MEKK3 PB1 HTS; binding response (% of control), % at 10 µM; actives 2.4% (n = 5,900); in the data active means binding response below about 16% or above about 210%; inactive means in between
# MEKK2mut confirm = mutant MEKK2 PB1-MEK5 binding signal retest – biochemical, single concentration, multiplex bead flow cytometry, confirmation; AID 1893, 2009; Alexa488-MEK5 binding to MEKK2 mutant; shares compounds with MEKK3 PB1 HTS; percent response, % at 10 µM; actives 2% (n = 5,900); in the data active means percent response mostly above about 71%, no sharp cut-off; inactive means mostly below about 38%;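 further: higher means compound restores mutant binding toward wildtype level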
# MEKK3-MEK5 inh = MEKK3 wild-type PB1 binding to MEK5, inhibitors, confirmation, biochemical, bead multiplex flow cytometry, single concentration, wildtype; shares compounds with MEKK3 PB1 HTS; Alexa488-MEK5 binding to MEKK3; stronger effect = lower value; binding response (% of control), % at 10 µM; actives 1.8% (n = 5,900); AID 1894, 2009;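 active means binding response below 72% of control, or above a set upper limit, though filed actives all read lower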;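 further: 100% = DMSO only wells and 0% = binding blocked by excess unlabeled MEK5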
# An asterisk follows results filed as active; x = no result shown; [ ] = dose if it differs, or a comment.
SMILES,Dynein transport,ATG4B inhibitor,MEKK2wt PB1 HTS,B2AR ag,MEKK2mut PB1 HTS,MEKK3 PB1 HTS,MEKK2wt confirm,MEKK2mut confirm,MEKK3-MEK5 inh
N#C/C(=C\C1=C(N2CCOCC2)C(=C/c2cccc([N+](=O)[O-])c2)/CC1)C(=O)Nc1ccccc1F,-0.91,1,x,-16,-7,9.0*[inhibitor],92,-7,98
N#Cc1cc(Oc2ccccc2)c(-n2nnc3ccccc32)cc1C#N,0.2,-10,104,5,2,107,x,x,x
CN1CCN(S(=O)(=O)c2cccc(C(=O)NC3CCCC3)c2)CC1,x,-1,x,0,x,x,x,x,x
O=C(Nc1ccc2ccccc2c1)c1cc(F)c(F)cc1Cl,x,3,107,-13,6,105,x,x,x
CC(C)Oc1ccc(C(=O)Nc2c3c(nn2C(C)(C)C)CS(=O)(=O)C3)cc1,x,-9,97,2,2,99,x,x,x
Cc1ccc(-n2nnc(-c3cccnc3)n2)cc1,x,-11,85,-9,-7,78*[inhibitor],98,0,101
O=C(CC1CCCC1)Nc1cccc(Br)c1,x,6,94,1,1,100,x,x,x
COC(=O)c1cc(C(=O)OC)cc(N2C(=O)CC(NNC(=O)c3ccc(C)cc3)C2=O)c1 (stereo not drawn),0.036,2,89,-3,-1,61*[inhibitor],102,4,102
NCCCC[C@@H]1NC(=O)c2cc([N+](=O)[O-])cc(F)c2NCCCC[C@@H](C(N)=O)NC(=O)CNC1=O,-0.34,-5,135*,-4,12,113,104,2,103
CC(=O)Nc1ccc(-c2sc(Nc3cccc4ccccc34)n[n+]2-c2ccccc2)cc1,x,-17,159*,-4,10,104,136,15,107
Cn1c(=O)c2c(SCCN3CCOCC3)nc(C3CCCC3)nc2n(C)c1=O,-0.93,2,74,-19,-4,58*[inhibitor],104,-2,99
CCN1CCN(c2cc(C(C)(C)C)nc3c(-c4ccccc4)c(C)nn23)CC1,2.5,-2,147*,14,21,104,131,12,103
Cc1ccc(Cn2c(C(C)Nc3nc(-c4ccc(Cl)c([N+](=O)[O-])c4)cs3)nc3cc(C(F)(F)F)ccc32)cc1 (stereo not drawn),x,2,102,-6,2,100,x,x,x
Cc1ccnc(NC(=O)/C=C/c2cccs2)c1,1.1,4,178*,-11,58*,120,105,-7,97
COC(=O)c1ccc(S(=O)(=O)N2CCCN(Cc3cccc(Br)c3F)CC2)n1C,1.3,-5,53*[inhibitor],-5,-38,73*[inhibitor],95,-4,98
CCOc1ccc(NS(=O)(=O)c2ccc3ncsc3c2)cc1,0.25,-10,93,10,-9,97,x,x,x
Cc1nn(Cc2ccc(Cl)cc2)c(C)c1NC(=O)CCCn1nc(C)c([N+](=O)[O-])c1C,-0.3,9,98,-3,-1,97,x,x,x
COc1ccc(CNC[C@@H](CCCCN(C)Cc2ccc(OC)cc2)N2C[C@H](c3ccccc3)N(CCc3ccc(Cl)c(Cl)c3)C(=O)C2=O)cc1,4.1,-3,236*,102*,94*,111,240*,100*,92
Cc1ccn2c(Nc3ccccc3C)c(-c3cccnc3)nc2c1,-0.41,3,103,-1,2,106,x,x,x
C[C@H](NC(=O)c1nc[nH]c1C(=O)NC1CCN(C(=O)OC(C)(C)C)CC1)C(=O)OC(C)(C)C,0.64,-2,-5.0*[inhibitor],-3,-44,1.0*[inhibitor],101,-2,99
COCCC(=O)N1CCC(Oc2ccc(C(=O)NCCC3=CCCCC3)cc2)CC1,x,-2,104,-8,4,102,x,x,x
Cc1ccc(-c2nnc(Nc3ccc(OCC(N)=O)cc3)c3ccccc23)cc1S(N)(=O)=O,x,33,100,-3,7,102,x,x,x
O=c1cc(CO)oc(CN2CCN(Cc3ccccc3)CC2)c1O,2.2,-13,135*,-7,14,116,101,0,99
CC(NC(=O)CN(c1ccccc1F)S(C)(=O)=O)c1ccccc1 (stereo not drawn),x,-4,106,0,27*,107,107,-1,102
CCN(CC)CCOC(=O)c1ccc(NC(=O)c2cn(-c3ccccc3)nc2-c2cccs2)cc1,-0.74,-20,153*,8,8,120,250*,92*,114
SMILES,Dynein transport,ATG4B inhibitor,MEKK2wt PB1 HTS,B2AR ag,MEKK2mut PB1 HTS,MEKK3 PB1 HTS,MEKK2wt confirm,MEKK2mut confirm,MEKK3-MEK5 inh
COCCCN1C(=O)C(=O)/C(=C(/O)c2ccccc2)C1c1ccc(N(C)C)cc1 (stereo not drawn),-0.068,5,152*,-2,223*,102,97,-3,97
COc1cc(CNC2CCCC2)cc(Cl)c1OCc1ccccc1Cl,0.43,-1,207*,24,46,109,141,23,109
Cc1nn(C)cc1CN1CCCC(C(=O)c2ccc(-c3ccccc3)c(F)c2)C1 (stereo not drawn),-1.4,-1,147*,2,34,110,118,11,104
Cc1cccc(/C=C/C(=O)c2ccc(N3CCOCC3)cc2)c1,0.45,x,x,x,86*,81,101,-1,101
N#CC1=C(N)C(C#N)(C#N)C2(CCC3(CC2)OCCO3)C2CC3(CC=C12)OCCO3 (stereo not drawn),-0.79,2,19*[inhibitor],-1,-41,13*[inhibitor],104,1,102
CCC1(C)Cc2c(C#N)c(N)sc(=S)c2CO1 (stereo not drawn),-0.33,-12,60*[inhibitor],8,-5,95,82,-10,98
CCOC(=O)c1c(C)[nH]c(C)c1C(=O)CSc1nc2ccccc2n1CCOC,0.35,-3,110,-4,9,104,x,x,x
